T cruzi growth – blocks T. cruzi growth in NIH3T3 culture. T. cruzi beta-gal in NIH3T3, GalScreen luminescence, 90 h. inhibition, % at 8.34 µM. 5.9% of 77,000 active. AID 624255;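 active means mean inhibition above about 93%, with at least 55% of replicates each passing it, limit read from the data, passing the limit was not always enough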
IDH1 R132H inh – inhibitors of human IDH1 R132H. O75874. IDH1 R132H reductase, diaphorase/resazurin fluorescence, 60 min. inhibition, % at 10 µM. 0.18% of 70,000 active. AID 624101; in the data active means inhibition above about 34%
KDM4C inh – inhibitors of human demethylase GASC-1 KDM4C; Q9H3R0; GST-KDM4C 2-372, H3K9me3 peptide, LANCE TR-FRET; inhibition, % at 12.5 µM; 0.15% of 96,000 active; AID 720574;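 active means mean replicate inhibition above about 25%, with at least 55% of replicates also reaching it, limit read from the data, passing the limit was not always enough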
Target sequence (Q9H3R0 2-372 limits assumed): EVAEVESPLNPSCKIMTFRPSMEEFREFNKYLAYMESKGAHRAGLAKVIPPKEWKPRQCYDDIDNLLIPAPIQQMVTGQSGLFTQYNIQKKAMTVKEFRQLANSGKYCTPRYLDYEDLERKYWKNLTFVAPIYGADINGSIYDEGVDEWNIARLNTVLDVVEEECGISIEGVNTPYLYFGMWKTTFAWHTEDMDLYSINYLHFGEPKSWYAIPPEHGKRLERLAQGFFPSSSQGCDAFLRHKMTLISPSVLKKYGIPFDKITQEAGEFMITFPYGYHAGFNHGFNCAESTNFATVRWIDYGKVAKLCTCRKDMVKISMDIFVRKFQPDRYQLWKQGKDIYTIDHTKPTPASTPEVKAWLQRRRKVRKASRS
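Compound: one test concentration per compound; Material: GST-GASC-1 enzyme fragment 2-372; Amount: GASC-1 enzyme at 10 nM final in reaction; Also added: H3K9me3 peptide substrate, Fe(II), 2-oxoglutarate; Technique: LANCE TR-FRET; Times: 30 min demethylation and 1 h detection at room temperature.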
Pf Dd2 growth – inhibitors of Plasmodium falciparum Dd2 growth; P. falciparum Dd2 growth, SYBR Green, 72 h; active compounds read low; activity change, % at 10 µM; 2.3% of 94,000 active; in the data active means activity change below about -80%
A number is an active result; i = inactive; nt = not tested or not shown; ! = repeats disagree. Rows were chosen to be rich in hits. Some 5.9% of all compounds tested hit in one or more screens of this group.

SMILES | T cruzi growth | IDH1 R132H inh | KDM4C inh | Pf Dd2 growth
COC(=O)c1ccc(Cl)c(NC(=O)CSc2nc3c(c(C(F)(F)F)n2)CCCC3)c1 | nt | i | nt | nt
N#C[C@H]1[C@@H](c2ccccc2-c2ccccc2F)[C@@H](CO)N1C(=O)C1CCOCC1 | nt | nt | i | -95
CO[C@@H]1CN(C)C(=O)c2cc(NC(=O)Nc3ccc(Cl)c(Cl)c3)ccc2OC[C@@H](C)NC[C@@H]1C | i | nt | i | -86
CS(=O)(=O)N(CC(=O)Nc1ccc(F)cc1)c1cccc(Br)c1 | nt | i | nt | nt
O=C(Cc1ccccc1)N1CC[C@H]2[C@H](CO)Nc3ccc(-c4cccc(F)c4)cc3[C@H]21 | i | nt | i | i
COc1ccc2c3c(n(C)c2c1)[C@H](CO)NCC31CN(Cc2ccc(-c3ccccn3)cc2)C1 | nt | nt | i | -88
CC1=Nc2ccc(C)cc2/C1=C\c1c(N)n2nc(S(=O)(=O)CC(C)C)sc2nc1=O | nt | i | nt | nt
CO[C@@H]1CN(C)C(=O)c2cc(NC(=O)c3nc4ccccc4s3)ccc2OC[C@@H](C)N(Cc2ccncc2)C[C@H]1C | i | i | i | -87
CCC(=O)N1CC2(C1)CN(Cc1cc(F)ccc1F)[C@H](CO)c1[nH]c3cc(OC)ccc3c12 | nt | nt | i | -90
COc1ccc2c3c(n(C)c2c1)[C@H](CO)N(CC1CC1)CC31CCN(Cc2ccc(F)cc2)CC1 | nt | nt | i | -85
Cc1ccc(CC(c2nc3ccccc3[nH]2)C(C)c2nc3ccccc3[nH]2)cc1 (stereo not given) | nt | i | nt | nt
COc1ccc2c3c(n(C)c2c1)[C@@H](CO)N(Cc1ccccc1OC)CC31CCN(CC2CC2)CC1 | nt | nt | nt | -91
Cc1nn(C(C)C(=O)Nc2cc(C(F)(F)F)ccc2Cl)c(C)c1[N+](=O)[O-] (stereo not given) | nt | i | nt | nt
C[C@@H]1CCCCO[C@@H](CN(C)C(=O)Nc2ccc(F)cc2)[C@@H](C)CN([C@H](C)CO)C(=O)c2cc(NC(=O)Nc3ccc(C(F)(F)F)cc3)ccc2O1 | i | nt | i | i
COc1ccccc1OC(C)C(=O)Nc1c(C)n(C)n(-c2ccccc2)c1=O (stereo not given) | nt | i | nt | nt
COCC#Cc1ccc(CC[C@H]2O[C@H]3CC[C@@H](CO)O[C@H]3C[C@@H]2n2cc(C3CC3)nn2)cc1 | nt | nt | nt | -89
COc1cc(OC2OC(COC3OCC(O)(CO)C3O)C(O)C(O)C2O)c2c(-c3ccc(O)c(O)c3)cc(=O)oc2c1 (stereo not given) | nt | i | nt | nt
CCOc1nc(NCCO)nc(Nc2ccc(OC)cc2OC)n1 | nt | i | nt | nt
Cc1ccc(N(Cc2ccco2)C(=O)c2cccc(S(=O)(=O)N3CCOCC3)c2)cc1 | nt | i | nt | nt
CCOc1ccc(-n2c(SCC(=O)N3CCOCC3)nnc2-c2ccncc2)cc1 | nt | i | nt | nt
COc1ccc2c3c([nH]c2c1)[C@@H](CO)N(C(=O)Nc1ccc(F)cc1)CC31CN(Cc2ccccc2OC)C1 | nt | nt | i | -92
C[C@@H]1CN([C@H](C)CO)S(=O)(=O)c2ccc(C#CCN(C)C)cc2O[C@@H]1CN(C)C(=O)c1ccccc1F | i | i | i | i
C[C@@H]1CN([C@H](C)CO)C(=O)c2cc(-c3ccc(C#N)cc3)cnc2O[C@H]1CN(C)C(=O)Nc1ccc(C(F)(F)F)cc1 | nt | nt | i | -94
C[C@@H]1CN([C@H](C)CO)C(=O)c2cc(NS(=O)(=O)c3ccc(F)cc3)ccc2O[C@@H]1CN(C)Cc1ccc(-c2ccccc2)cc1 | i | i | i | i
COc1ccc(NC(=O)N2CCCCN3[C@H](CO)[C@H](c4ccc(-c5ccccc5F)cc4)[C@@H]3C2)cc1 | i | nt | i | -85.4
SMILES | T cruzi growth | IDH1 R132H inh | KDM4C inh | Pf Dd2 growth
C[C@H](CO)N1C[C@H](C)[C@H](CN(C)Cc2ccc(-c3ccccc3)cc2)Oc2ccc(NC(=O)CCCCCC(=O)Nc3ccccc3N)cc2CC1=O | i | i | nt | -83
COc1ccc(S(=O)(=O)N(C)C[C@@H]2OCCCC[C@H](C)Oc3ccc(NC(=O)Cc4ccccc4)cc3C(=O)N([C@H](C)CO)C[C@H]2C)cc1 | i | i | i | -84
C[C@@H]1CN([C@H](C)CO)S(=O)(=O)c2ccc(-c3ccncc3)cc2O[C@H]1CN(C)Cc1ccc(Oc2ccccc2)cc1 | i | i | i | -87
Cc1noc(C)c1S(=O)(=O)Nc1ccc2c(c1)C(=O)N([C@@H](C)CO)C[C@@H](C)[C@H](CN(C)S(=O)(=O)c1ccc(F)cc1)O2 | i | nt | i | -84.8
O=C(Nc1ccc(F)cc1)N1CCCCN2[C@H](CO)[C@H](c3ccc(C#CC4CC4)cc3)[C@H]2C1 | i | nt | i | i
OC[C@@H]1[C@H](c2ccc(C3=CCCCC3)cc2)[C@@H](CNC2CCCC2)N1CC1CC1 | nt | nt | i | -92

Bioassay records from PubChem.
